APJ ag = agonists of human APJ apelin receptor. actives 0.11% (n = 330,000). CHO-K1 APJ PathHunter beta-arrestin, luminescence; 0% DMSO wells, 100% apelin. activation, % at 20 µM. P35414;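 active = activation more than six SD over the plate average, tested at 20 µM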
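Incubation: overnight seeding, 90 min compound at 25 °C, 1 h detection; test system: PathHunter CHO-K1 APJ (AGTRL-1) beta-arrestin reporter cells; amount: 1000 cells/well; doses: one dose, 20 µM compound, 1% DMSO; measured by: beta-gal luminescence; measure: agonist-driven arrestin binding to APJ; benchmarks: negative DMSO alone, positive Apelin-13 at 10 nM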
EBI2 block = antagonists of human EBI2 receptor; EBI2 beta-arrestin recruitment, luminescence, 7a,25-OHC stimulated; P32249; inhibition, % at 5 µM; actives 0.81% (n = 360,000); in the data active = inhibition above about 38%;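 note: enzyme fragment complementation signal reports receptor beta-arrestin coupling in cells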
Target sequence (P32249 whole entry, looked up, the tested form may be a part): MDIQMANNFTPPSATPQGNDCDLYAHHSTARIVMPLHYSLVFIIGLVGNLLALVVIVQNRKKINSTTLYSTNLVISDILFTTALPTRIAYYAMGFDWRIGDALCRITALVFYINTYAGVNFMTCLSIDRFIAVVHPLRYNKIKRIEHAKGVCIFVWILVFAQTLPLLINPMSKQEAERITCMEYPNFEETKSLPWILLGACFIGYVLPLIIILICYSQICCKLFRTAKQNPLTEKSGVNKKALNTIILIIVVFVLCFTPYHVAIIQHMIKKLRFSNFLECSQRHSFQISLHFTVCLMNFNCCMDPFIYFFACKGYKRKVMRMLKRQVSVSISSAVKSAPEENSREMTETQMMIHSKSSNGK
APJ antag = APJ receptor antagonism | P35414 | CHO-K1 APJ beta-arrestin complementation, luminescence | inhibition, % at 20 µM | actives 0.32% (n = 330,000);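 active = inhibition above about 40% at 20 µM, limit read from the data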;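 note: cells challenged with 10 nM apelin-13 agonist together with compound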
CXCR6 block = inhibitors of human CXCR6 receptor. actives 0.36% (n = 360,000). AID 602244. O00574. CHO-K1 PathHunter CXCR6 beta-arrestin, luminescence. inhibition, % at 20 µM; in the data active = inhibition above about 34%, passing the limit was not always enough;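 note: antagonist mode with CXCL16 agonist at 10 nM final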
B2AR ag = agonists of human beta-2 adrenergic receptor inducing internalization. P07550. Am2.2-beta2AR cells, FAP receptor internalization, flow cytometry. actives 0.43% (n = 340,000). response, % (test concentration not listed);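 active = response above a set limit, near 3 SD of response in nonfluorescent compounds, cut at about 42% in these data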
CCR6 antagonist = blocks CCL20-driven beta-arrestin recruitment at human CCR6. CHO-K1 CCR6 PathHunter beta-arrestin, luminescence, CCL20-stimulated. inhibition, % at 20 µM. actives 0.49% (n = 340,000). AID 493098;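 active = compounds whose inhibition of the agonist-driven luminescence signal at 20 µM reaches about 50%, limit read from the data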;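 note: cells stimulated with CCL20 at 14 nM final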
EBI2 conf = EBI2 (human) antagonism, single concentration confirmation; inhibition, % at 5 µM; EBI2 beta-arrestin luminescence, 7a,25-OHC antagonism; AID 651997; actives 29% (n = 2,400); shares compounds with EBI2 block;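 active = inhibition of at least 50%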
EBI2 agonist = activates EBI2, counter-screen for EBI2 antagonists; shares compounds with EBI2 block; EBI2-expressing cells, agonist mode, luminescence, 60 min; 0% vehicle, 100% 7α,25-dihydroxycholesterol control; activation, % at 5 µM; 2,400 tested, under 10 active;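 active = activation of at least 50%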
bGal cs = counter-screen for EBI2 antagonists: E. coli beta-galactosidase inhibition; shares compounds with EBI2 block; purified beta-galactosidase, luminescent Galacton Star, 15 min; inhibition, % at 5 µM; actives 1% (n = 2,400); AID 652176;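 active = replicate-average signal at least 3 plate SD below neutral wells, shown as high inhibition, flagging enzyme-inhibiting false positives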;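 note: higher means stronger loss of beta-gal luminescence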
Each line names hits and unclear results; the compound was inactive in the other large screens (follow-up assays come after a bar, where shown). The list is not random: actives were taken first. Their share in the collection is about 1.8%.

CCN(Cc1ccccc1)c1ccccc1	none (no result: APJ ag, APJ antag)
COc1cc2c(cc1NC(=S)NC(=O)/C=C/c1ccco1)oc1ccccc12	EBI2 block 55 | EBI2 conf 51 | EBI2 agonist inactive | bGal cs inactive
O=C(COc1ccccc1)Nc1ccc(S(=O)(=O)N2CCOCC2)cc1	none
Cc1sc2ncnc(N3CCC(C(=O)NNC(=O)COc4ccc(Cl)cc4)CC3)c2c1C	EBI2 block 51.3 (no result: APJ ag, APJ antag) | EBI2 conf inactive | EBI2 agonist inactive | bGal cs inactive
COc1ccc2nc(-c3ccccc3)nc(SC)c2c1	none (no result: APJ ag, APJ antag)
O=C(NCc1ccc(Cl)cc1)C1CCC(CNS(=O)(=O)c2ccccc2)CC1 (centres undefined)	EBI2 block 59.3 | EBI2 conf inactive | EBI2 agonist inactive | bGal cs inactive
COC(=O)Cn1ncc(N(C)Cc2ccccc2)c(Cl)c1=O	none
COc1ccccc1-c1cc(NC=O)c2ncc(-c3cccc(C(=O)N(C)C)c3)n2c1	EBI2 block 75.2 (no result: APJ ag, APJ antag, B2AR ag, CCR6 antagonist) | EBI2 conf inactive | EBI2 agonist inactive | bGal cs inactive
O=S(=O)(O)c1cc(Cl)cc(N=Nc2ccc(O)cc2O)c1O	none (no result: APJ ag, APJ antag)
CC(C)Cc1ccc(-c2cc3nc(NCCc4ccc(S(N)(=O)=O)cc4)ccn3n2)cc1	EBI2 block 65.6 (no result: APJ ag, APJ antag, B2AR ag, CCR6 antagonist) | EBI2 conf inactive | EBI2 agonist inactive | bGal cs inactive
Cn1c2ccccc2c(=O)c2ccc(NCCc3cccs3)cc21	none
C(=C/c1nccc2c1[nH]c1ccccc12)/c1ccc2c(c1)OCO2	EBI2 block 56.3 (no result: APJ ag, APJ antag) | EBI2 conf inactive | EBI2 agonist inactive | bGal cs inactive
O=C(CN1CCN(Cc2ccccc2)CC1)Nc1ccccc1	none
COc1ccc(C(C)=O)cc1COC(=O)C1CCN(C(=O)c2ccc(Cl)cc2)CC1	EBI2 block 77 | EBI2 conf inactive | EBI2 agonist inactive | bGal cs inactive
CCOC(=O)CN1CCC(c2cc(-c3ccc(Cl)cc3)n[nH]2)CC1	EBI2 block 40 | EBI2 conf inactive | EBI2 agonist inactive | bGal cs inactive
COCc1cc(CNC(=O)C2CCC(=O)N(Cc3ccccc3F)C2)[nH]n1 (centres undefined)	none
Cc1cc(NC(=O)c2cc(-c3ccncc3)nc3c(C)cccc23)no1	none
O=C(O)c1cccc(NC(=O)c2ccc3c(c2)C(=O)N(C2CCCCC2)C3=O)c1	none
O=C(c1ccc(S(=O)(=O)N2CCCCCC2)cc1)N1CCN(c2ccccc2)CC1	none
COc1ccc(-c2[nH]ncc2CN2CCCC(C(=O)c3cccc(OC)c3)C2)cc1 (centres undefined)	none
NC(=O)c1cccc(-c2cnc3c(Nc4cccc(OC(F)(F)C(F)F)c4)nccn23)c1	EBI2 block 45 (no result: APJ ag, APJ antag, B2AR ag, CCR6 antagonist) | EBI2 conf inactive | EBI2 agonist inactive | bGal cs inactive
O=C(/C=C/c1cccc(Br)c1)N1CCN(c2ccccn2)CC1	EBI2 block 77 | EBI2 conf inactive | EBI2 agonist inactive | bGal cs inactive
O=C(c1ccc(Cl)cc1)N1CCC(O)(CSc2ccc(Cl)cc2)CC1	EBI2 block 69 | EBI2 conf 57 | EBI2 agonist inactive | bGal cs inactive
O=C(NCc1ccc(F)cc1)C1CCC(CNS(=O)(=O)c2ccccc2)CC1 (centres undefined)	none
CCc1nc2ccc(C(=O)Nc3cc(-c4ccccc4)ccc3OC)cn2c1N(C)CCC(C)C	none (no result: APJ ag, APJ antag, B2AR ag, CCR6 antagonist)
COc1ccc(/C=C2\SC(=NCc3ccccc3)NC2=O)cc1	EBI2 block 46.6 | EBI2 conf inactive | EBI2 agonist inactive | bGal cs inactive
COc1ccc(C(=O)NCCN2CCN(C(=O)c3ccc(OC)c(OC)c3)CC2)cc1OC	none
O=C(/C=C/c1ccc(F)cc1)N1CCN(c2ccccn2)CC1	EBI2 block 91 | EBI2 conf 81 | EBI2 agonist inactive | bGal cs inactive
COc1ccc(NC(=S)N(CCCN2CCOCC2)Cc2cn(C)c3ccccc23)cc1	none
Cc1nnc(NC(=O)Cn2cnc3c2c(=O)n(C)c(=O)n3C)s1	none
N#CC(C#N)=C1NC2(CCCCC2)Cc2ccccc21	none
C=Cc1ccc(C2=CC(=O)C[C@H](c3ccc(OC)cc3)C2)cc1	EBI2 block 77.1 | EBI2 conf 53.9 | EBI2 agonist inactive | bGal cs inactive
CCS(=O)(=O)c1ccc(N=Nc2ccc(O)c3ncccc23)c(OC)c1	none
CCc1ccc(Oc2coc3cc(OCC(=O)Nc4cc(C)ccc4C)ccc3c2=O)cc1	EBI2 block 52 | EBI2 conf inactive | EBI2 agonist inactive | bGal cs inactive
COc1ccc(OC)c(NP2(=O)OCC(C)([N+](=O)[O-])CO2)c1 (centres undefined)	none (no result: APJ ag, APJ antag)
C=CCNC(=S)Nc1cc(S(=O)(=O)N2CCOCC2)ccc1-n1cncn1	none
OC(c1cccc(Cl)c1)c1nc(/C=C/c2ccc(C(F)(F)F)cc2)cs1 (centres undefined)	none (no result: APJ ag, APJ antag, B2AR ag, CCR6 antagonist)
Cc1cc(C)n(-c2ccc(C(=O)N3CCN(S(=O)(=O)c4ccc(Br)cc4Cl)CC3)cc2)n1	EBI2 block 92.0 (no result: APJ ag, APJ antag, B2AR ag, CCR6 antagonist) | EBI2 conf 65.3 | EBI2 agonist inactive | bGal cs inactive
CC(C)COC(=O)C(C#N)c1nc2ccccc2nc1N1CCN(Cc2ccccc2)CC1 (centres undefined)	EBI2 block 46 | EBI2 conf inactive | EBI2 agonist inactive | bGal cs inactive
Cc1cn([C@H]2C[C@H](O)[C@@H](CNCc3ccc(-c4cc(Cl)ccc4C(F)(F)F)o3)O2)c(=O)[nH]c1=O	none (no result: APJ ag, APJ antag, B2AR ag, CCR6 antagonist)
CC1CCN(c2nc(-c3cccnc3)nc3scc(-c4ccccc4)c23)CC1	none
COc1cccc(NC(=O)Cn2c3ccc(F)cc3c3nc4n(c(=O)c32)CCCS4)c1	EBI2 block 92.4 | EBI2 conf 71.9 | EBI2 agonist inactive | bGal cs inactive
CCOC(=O)C1CCN(C(=O)c2cc3c(C)cc(C)cc3[nH]2)CC1	EBI2 block 46 | EBI2 conf inactive | EBI2 agonist inactive | bGal cs inactive
O=C(c1cccnc1)N1CCC(Oc2ccc(C(=O)N3CCCC(O)C3)cc2)CC1 (centres undefined)	none
COc1ccc(C(=O)C2CCCN(Cc3ccc4nonc4c3)C2)c(OC)c1 (centres undefined)	none
